# From PubChem BioAssay
# In the library only some 3.5% were active in any assay of this set; here they are far more common.
# WT yeast gro inh = growth inhibition of WT strain, primary screen, mitochondrial fusion inhibitor project, WT and mutant strains, chemical genetic; mitochondrial fusion phenotypic screen; inhibition, % at 10 µM; 190,000 tested, 2.1% active; in the data active = inhibition above about 58%; tested in S. cerevisiae
# MEKK2 WT-MEK5 = modulators of MEK5 binding to wildtype MEKK2, primary screen, biochemical, multiplex bead flow cytometry, Alexa488-MEK5; Alexa488-MEK5 binding to MEKK2 WT; actives lie on both sides; binding response (% of control), % at 10 µM; 290,000 tested, 1.1% active; Mitogen-activated protein kinase kinase kinase 2 (Homo sapiens), Q9Y2U5; in the data active = binding response below about 67% or above about 130%; inconclusive = no clear call, values can overlap the other calls; inactive = in between
# MEKK2 mut-MEK5 = MEK5 binding signal on mutant MEKK2 PB1, primary screen, biochemical, multiplex bead flow cytometry, Alexa488-MEK5; Alexa488-MEK5 binding to MEKK2 mutant; percent response, % at 10 µM; 290,000 tested, 0.35% active; AID 1530, 2009; in the data active = percent response above about 24%, passing the limit was not always enough
# ABCG2 block = ABCG2 efflux pump inhibitors, primary screen, multiplex with ABCB1, IgMXP3 cells, flow cytometry; Broad substrate specificity ATP-binding cassette transporter ABCG2 (Homo sapiens), Q9UNQ0; JC-1 efflux; inhibition, % at 6.6 µM; 190,000 tested, 0.1% active; AID 1325, 2008;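 active = inhibition above 80%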
#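 Times: 10 min at 25 °C | Test system: Two drug-resistant human cell lines, ABCG2 and ABCB1 | Quantity: 3 million cells/mL final, two lines in 1:1 ratio | Signal: Flow cytometry, 530 nm JC-1 signal | Dosing: Compound at 6.6 µM | Controls: Nicardipine and DMSO wells | Reagent: JC-1 as fluorescent efflux pump substrate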
# ABCB1 block = ABCB1 efflux pump inhibitors, primary screen, cell-based, multiplex, flow cytometry, ABCG2 counter-screen. 190,000 tested, 0.067% active. CCRF-Adr cells, JC-1 efflux. AID 1326, 2008. ATP-dependent translocase ABCB1 (Homo sapiens), P08183. inhibition, % at 6.6 µM; in the data active = inhibition above about 40%;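 note: higher value means more JC-1 retained so stronger ABCB1 efflux block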
# MEKK3 PB1 HTS = modulators of MEKK3-MEK5 PB1 binding, primary screen, biochemical, wildtype MEKK3, multiplex bead flow cytometry, Alexa488-MEK5; Mitogen-activated protein kinase kinase kinase 3 (Homo sapiens), Q99759; bead-based flow cytometry, Alexa488-MEK5 binding to MEKK3; actives lie on both sides; 0 = blocked by unlabeled MEK5, 100 = vehicle; binding response (% of control), % at 10 µM; 290,000 tested, 1.4% active; AID 1529, 2009;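 active = binding response more than 3 SD above or below the average of its plate-row segment, actives on both sides; inconclusive = wells at one plate position flagged as instrument error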;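 note: Alexa488 bead fluorescence after subtracting the streptavidin-only scavenger bead signal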
# MEKK2wt confirm = modulators of MEK5 binding to wildtype MEKK2, confirmation, biochemical, single concentration, multiplex bead flow cytometry; shares compounds with MEKK3 PB1 HTS; Alexa488-MEK5 binding to MEKK2 WT; actives lie on both sides; binding response (% of control), % at 10 µM; 5,900 tested, 2.4% active; AID 1892, 2009; in the data active = binding response below about 16% or above about 210%; inactive = in between
# MEKK2mut-MEK5 = mutant MEKK2 PB1-MEK5 binding signal retest – biochemical, single concentration, multiplex bead flow cytometry, confirmation | Alexa488-MEK5 binding to MEKK2 mutant | percent response, % at 10 µM | 5,900 tested, 2% active | shares compounds with MEKK3 PB1 HTS; in the data active = percent response mostly above about 71%, no sharp cut-off; inactive = mostly below about 38%;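 note: higher means compound restores mutant binding toward wildtype level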
# MEKK3-MEK5 inh = MEKK3 wild-type PB1 binding to MEK5, inhibitors, confirmation, biochemical, bead multiplex flow cytometry, single concentration, wildtype; shares compounds with MEKK3 PB1 HTS; Alexa488-MEK5 binding to MEKK3; hits give low values; 5,900 tested, 1.8% active; binding response (% of control), % at 10 µM;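 active = binding response below 72% of control, or above a set upper limit, though filed actives all read lower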;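 note: lower values mean stronger disruption of MEK5 binding to MEKK3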
# Hits are given with their value; 0 = inactive; ? = inconclusive; - = not tested or not shown; ! = not confirmed by another sample; [ ] = remark or other dose.
SMILES,WT yeast gro inh,MEKK2 WT-MEK5,MEKK2 mut-MEK5,ABCG2 block,ABCB1 block,MEKK3 PB1 HTS,MEKK2wt confirm,MEKK2mut-MEK5,MEKK3-MEK5 inh
CCOC(=O)c1c(CSc2ccc(C)cc2)n(C)c2cc(Br)c(O)c(CN(C)C)c12,0,145,0,0,0,0,0,0,0
Cc1ccc2sc(N(CCCN(C)C)C(=O)c3ccc(S(=O)(=O)N(C)C)cc3)nc2c1C,0,0,0,0,0,0,-,-,-
O=C(NCc1ccccc1Cl)C1CCCN1S(=O)(=O)c1ccccc1F (configuration not stated),-,0,0,-,-,0,-,-,-
COc1ccc(C2C(C(=O)Nc3cc(C)on3)c3ccccc3C(=O)N2C)cc1OC (configuration not stated),0,0.0[inhibitor],0,0,0,0.0[inhibitor],0,0,0
Cc1c(/C=N/NC(=O)c2ccc(Br)o2)cnn1C,-,0,0,-,-,0,-,-,-
CC(=O)c1ccc(NC(=O)C(C)OC(=O)c2ccc(NS(=O)(=O)c3ccc(F)c(F)c3)cc2)cc1 (configuration not stated),0,0,0,0,0,0,-,-,-
O=C(Nc1cccc(-c2cccc(Cl)c2)c1)C1CCN(Cc2ccccn2)CC1,-,140,0,-,-,0,0,0,0
Cc1cc(Cl)ccc1OCC(=O)Nn1c(C)ccc1C,0,0,0,0,0,128.0,0,0,0
COc1ccc(Cc2nc3ccc(S(=O)(=O)N4CCOCC4)cc3[nH]2)cc1OC,0,0,0,0,0,0,-,-,-
CCc1sc(-c2c(C#N)c(N)nc3c2CCCCCC3)cc1[N+](=O)[O-],0,1.0[inhibitor],0,0,0,1.0[inhibitor],0,0,0
COc1ccc(CCNC(=O)COc2ccc([N+](=O)[O-])cc2)cc1,0,0,0,0,0,0,-,-,-
N#Cc1ccc(-c2cccnc2)nc1SCc1ccc(Cl)cc1Cl,0,0,0,0,0,0,-,-,-
COc1c(Br)cc(Br)cc1C(=O)Nc1ccccc1N1CCCC1,-,0,0,-,-,0,-,-,-
CCN(CC)c1ccc(/C=N/Nc2nc3ccccc3[nH]2)c(O)c1,0,0,31.0,0,0,0,0,0,0
Cc1ccccc1-n1c(C)nnc1SCC(=O)NNC(=O)c1ccccc1,0,0,0,0,0,148,0,0,0
CCn1nc(C)c(NS(=O)(=O)c2ccc(C)cc2)c1C,0,0,0,0,0,73.0[inhibitor],0,0,0
O=C(CSc1ccc(Cl)cc1)Nc1ccc(C2SCCS2)cc1,-,0,0,-,-,0,-,-,-
CC(=O)c1c(C)[nH]c(C(=O)Nc2ccc(Cl)c(S(=O)(=O)N(C)C)c2)c1C,0,0,0,0,0,0,-,-,-
Cc1ccc(Nc2ncnc3c2nnn3Cc2ccccc2)cc1,-,0,0,-,-,132,0,0,0
CCOC(=O)N1CCN(C(=O)C2CCN(C(=O)c3cc(OC)cc(OC)c3)CC2)CC1,0,0,0,0,0,142,0,0,0
CSc1ccc(CN(C)CC(=O)Nc2ccccc2Br)cc1,0,0,0,0,0,132,0,0,0
CCOc1ccc(OCC)c(S(=O)(=O)n2ccnc2C)c1,-,0,25,-,-,0,0,0,0
O=C(NCc1ccccc1Cl)c1ccc2nc[nH]c2c1,0,0,0,0,0,0,-,-,-
Cc1ccc(S(=O)(=O)Nc2ccc(N3CCCCC3)cc2)cc1,0,0,0,0,0,0,-,-,-
Cc1ccc(/C=C\c2nccc3c2[nH]c2ccccc23)cc1,0,174.0,0,0,0,0,0,0,0
SMILES,WT yeast gro inh,MEKK2 WT-MEK5,MEKK2 mut-MEK5,ABCG2 block,ABCB1 block,MEKK3 PB1 HTS,MEKK2wt confirm,MEKK2mut-MEK5,MEKK3-MEK5 inh
COc1ccccc1N1CCN(CCCNC(=O)Nc2ccccc2C)CC1,0,0,29.0,0,0,0,0,0,0
O=C(O)Cc1sc(-c2ccc(Cl)cc2)nc1-c1ccccc1,0,0,0,0,0,123.0,0,0,0
C#CCOCCOCCOCCNc1nc(N2CCN(C(=O)[C@H](CCCCN)n3cc([C@@H](N)CC(C)C)nn3)CC2)nc(N2CCN(C(=O)[C@H](Cc3cc4ccccc4[nH]3)n3cc([C@@H](N)Cc4ccc(O)cc4)nn3)CC2)n1,0,187.0,60.0,0,0,0,232.0,89.0,0
CSc1ccc(/C=C/C(=O)NC(=O)c2ccccc2O)cc1,0,0,0,0,0,128,0,0,0
Cc1ccccc1S(=O)(=O)c1c(C)cc(C)n(C)c1=O,0,0,0,0,0,0,-,-,-
C=CCn1c(C)c(/C=C/c2cc[n+](C)cc2)c2ccccc21,-,0,62.0,-,-,0,0,0,0
CC(=O)Nc1ccc(NC(=O)CC(C)n2ccnc2)cc1 (configuration not stated),-,0,0,-,-,0,-,-,-
CC(=O)/C(N=Nc1cccc(C(F)(F)F)c1)=C(\C)O,0,0,0,0,0,0,-,-,-
COc1ccc(CN(C)CC(=O)Nc2cc(OC)c([N+](=O)[O-])cc2C)c(OC)c1,0,0,0,0,0,133.0,0,0,0
CCSc1ncnc2sc(C)c(C)c12,0,0,0,0,0,53[inhibitor],0,0,0
N#CCC(=O)Nc1ccc(C(=O)OCC(=O)Nc2ccccc2Sc2ccccc2)cc1,0,0,0,0,0,0,-,-,-
CC#CCN1c2ccccc2[C@]23C[C@@H](C(=O)OC)N(C(=O)NC(C)(C)C)C2=NC(C(=O)OC)=C(C(=O)OC)[C@H]13,-,0,0,-,-,0,-,-,-
